Screening data deposited in PubChem by SRMLSC.
The entries come from a sample that favours hits as a whole.
PTEN del growth: growth suppression of PTEN-null HCT116, primary screen, cell-based, CellTiter-Glo. HCT116 PTEN-null viability, 60 h; stronger effect = lower value. viability, % at 10 µM. AID 827, 2007. 1.2% of 140,000 active;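 active means viability at or below a set limit, 4 SD under the median of all tested compounds, cut at about 3.7% in these data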;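 further: PTEN knockout HCT116 line with beta catenin targeted HCT116 as companion control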
H69AR inhibit: proliferation blockers of H69AR lung cancer cells, primary screen, cell-based, human, 86K library; viability, % at 10 µM; 6% of 85,000 active; AID 598, 2007; H69AR lung tumor viability, ATP luminescence, 72 h; stronger effect = lower value;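 active means viability at or below 40%; inactive means viability above 40%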;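 further: multidrug resistant small cell line overexpressing MRP-1 efflux transporter; 100% = mean luminescence of untreated control wells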
bCat KO growth: primary screen for growth suppressors in beta-catenin knockout HCT116 cells (colon tumor, human); 1.5% of 140,000 active; HCT116 beta-catenin knockout viability, CellTiter-Glo, 60 h; stronger effect = lower value; viability, % at 10 µM;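 active means viability at or under a set limit, the compound median less 4 SD, cut at about 6% in these data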;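 further: 0% = Hyamine 1622 control at 20 µM and 100% = untreated cell control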
HUVEC inhibit: inhibitors of HUVEC proliferation, primary screen, cell-based, 384-well; CellTiter-Glo luminescence, 72 h; stronger effect = lower value; viability, % at 10 µM (by protocol); 1.1% of 86,000 active; AID 648, 2007;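 active means viability at or below 30%; inactive means viability above 30%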;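 further: 100% = median luminescence of DMSO-only cell control wells on each plate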
Lung fibro prol: antiproliferative effect on LL 47 fibroblasts – human, LL 47 cells, CellTiter-Glo luminescence, primary screen. LL 47 human lung fibroblast viability, ATP luminescence; stronger effect = lower value. viability, % at 10 µM. 1.1% of 85,000 active. AID 719, 2007;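 active means viability at or below 50% in the single dose screen; inactive means viability above 50%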;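 further: compound exposure lasted 72 h before the ATP readout; 100% = median luminescence of untreated cell-only wells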
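Test system: LL 47 human lung fibroblasts / Incubation: 72 h compound exposure at 37 °C after overnight plating / Technique: luminescent ATP detection, CellTiter-Glo / Compound dosing: 0.1% DMSO in all compound wells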
Numbers without * were called inactive.

For CCOC(=O)c1nnc(-c2ccccc2)nc1NCc1ccc(Cl)cc1 the results were PTEN del growth 94 and bCat KO growth 90.
For O=C(Nc1ccc2oc(-c3cccc(F)c3)nc2c1)c1ccccc1F the results were PTEN del growth 2.4*, H69AR inhibit 49, bCat KO growth 7, HUVEC inhibit 64 and Lung fibro prol 103.
CCOc1c(OC)ccc2c3c(c(=O)oc12)CCCC3 was read as PTEN del growth 1.1*, H69AR inhibit 91, bCat KO growth 0.5*, HUVEC inhibit 109 and Lung fibro prol 97.
Screening Cc1ccc(N=N/C(=C\O)C(=O)c2ccncc2)cc1 returned PTEN del growth 95, H69AR inhibit 98, bCat KO growth 89, HUVEC inhibit 78 and Lung fibro prol 91.
Screening N/C(Cc1ccc(Cl)cc1)=N\OC(=O)c1cccc2ccccc12 returned PTEN del growth 41, H69AR inhibit -0.4*, bCat KO growth 39, HUVEC inhibit 1.4* and Lung fibro prol 57.
For Cc1onc(-c2ccccc2Cl)c1C(=O)N1CCCc2ccccc21 the results were PTEN del growth 70, H69AR inhibit 23*, bCat KO growth 59, HUVEC inhibit 90 and Lung fibro prol 91.
For CCOc1cc(C)c(-c2onc(C(F)(F)F)c2-c2csc(C)n2)c(O)c1 the results were PTEN del growth 58, H69AR inhibit 3.9*, bCat KO growth 79, HUVEC inhibit 39 and Lung fibro prol 88.
`COc1ccc(-c2c3c(nc4sc5c(Cl)nc(C)nc5c24)CCC3)cc1` gave PTEN del growth 1.5* and bCat KO growth 1.2*.
c1ccc(-n2ncc3c(NCc4ccc5c(c4)OCO5)ncnc32)cc1 was read as PTEN del growth 86, H69AR inhibit 87, bCat KO growth 83, HUVEC inhibit 89 and Lung fibro prol 87.
Oc1ccc(Br)cc1-c1cc(-c2ccc(Cl)cc2)n[nH]1 was read as PTEN del growth 3.3*, H69AR inhibit 54, bCat KO growth 3.7*, HUVEC inhibit 8.1* and Lung fibro prol 39*.
CCOC(=O)c1c2ccc(OCC(=O)N/N=C/c3ccc(C)cc3)cc2n2ccccc12 was read as PTEN del growth 1.6* and bCat KO growth 1.5*.
Screening O=C(N/N=C/C=C/c1ccco1)/C(=C/c1ccccc1)NC(=O)c1ccccc1 returned PTEN del growth 84 and bCat KO growth 82.
N#CC(c1ccccc1)c1ccc2c(C(F)(F)F)cc(C(F)(F)F)nc2n1 (stereo unspecified) was read as PTEN del growth 8, H69AR inhibit 24*, bCat KO growth 14, HUVEC inhibit 63 and Lung fibro prol 39*.
`COc1ccc(C2NC(=O)c3sc(=S)n(-c4ccccc4)c3N2)cc1` (stereo unspecified) gave PTEN del growth 3.2*, H69AR inhibit 95, bCat KO growth 41, HUVEC inhibit 72 and Lung fibro prol 108.
`Cc1ccc(C2(C(F)(F)F)NC(=O)N3CCCN=C3S2)cc1` (stereo unspecified) gave PTEN del growth 97, H69AR inhibit 102, bCat KO growth 100, HUVEC inhibit 90 and Lung fibro prol 88.
COc1cccc(-n2nc(C(C)=O)c(C#N)c2-c2ccco2)c1 was read as PTEN del growth 107 and bCat KO growth 99.
For O=[N+]([O-])c1cc2c(cc1/C=N/Nc1nc(N3CCCC3)nc(N3CCCC3)n1)OCO2 the results were PTEN del growth 92 and bCat KO growth 89.
For Oc1c(C=Nc2cccc3cccnc23)sc2ccccc12 the results were PTEN del growth 3.8*, H69AR inhibit 17*, bCat KO growth 3.0*, HUVEC inhibit 4.2* and Lung fibro prol 42*.
Screening O=c1[nH]c2ccccc2n1CCCSc1cnc2ccccc2n1 returned PTEN del growth 68, H69AR inhibit 38*, bCat KO growth 79, HUVEC inhibit 79 and Lung fibro prol 95.
Screening CC[n+]1c(/C=C/Nc2ccccc2)sc2ccccc21 returned PTEN del growth 56 and bCat KO growth 52.
`CCN(CC)S(=O)(=O)c1ccc(N2CCOCC2)c(NS(=O)(=O)c2ccc(C)c(C)c2)c1` gave PTEN del growth 75 and bCat KO growth 80.
`CSc1nc2c(c(=O)[nH]1)C(c1ccncc1)C(C(=O)OC(C)C)=C(C)N2` (stereo unspecified) gave PTEN del growth 93, H69AR inhibit 89, bCat KO growth 88, HUVEC inhibit 89 and Lung fibro prol 110.
Screening COC1(OC)N=C(N)C2(C#N)C(c3ccc(F)cc3)C12C#N (stereo unspecified) returned PTEN del growth 92, H69AR inhibit 88, bCat KO growth 107, HUVEC inhibit 86 and Lung fibro prol 95.
For O=C(NCc1ccco1)C1CCN(S(=O)(=O)Cc2ccccc2)CC1 the results were PTEN del growth 0.5*, H69AR inhibit 92, bCat KO growth 0.7*, HUVEC inhibit 91 and Lung fibro prol 95.
Screening Clc1ccc(C2=Nn3c(nnc3-c3n[nH]c4c3CCC4)SC2)cc1 returned PTEN del growth 17, H69AR inhibit 15*, bCat KO growth 16, HUVEC inhibit 57 and Lung fibro prol 53.
